According to ChEMBL document CHEMBL1268887, “2-Hexadecynoic acid inhibits plasmodial FAS-II enzymes and arrests erythrocytic and liver stage Plasmodium infections” (Bioorg Med Chem, 2010):
pIC50: −log10 of the molar value. Values after ≈ are worked out from the molar mass of the structure shown.

How the values were obtained:
Fatty acid synthase = molecular target: T1, Fatty acid synthase (Plasmodium falciparum, UniProt Q965D7); experiment: Inhibition of Plasmodium falciparum FabZ by spectrophotometric analysis
T1 sequence (Q965D7 whole entry): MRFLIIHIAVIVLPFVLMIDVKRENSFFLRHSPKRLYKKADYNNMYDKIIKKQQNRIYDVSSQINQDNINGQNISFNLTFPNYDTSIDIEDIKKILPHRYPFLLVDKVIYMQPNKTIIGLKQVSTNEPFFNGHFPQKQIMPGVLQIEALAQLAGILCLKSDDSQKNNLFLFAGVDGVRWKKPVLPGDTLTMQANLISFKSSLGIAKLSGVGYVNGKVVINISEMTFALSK
How it was run: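 Recombinant PfFabZ (0.5 μg) with 25 μM crotonoyl-CoA in 20 mM HEPES pH 7.4, 150 mM NaCl; DMSO at most 1% final. Read at 263 nm for 2 min, with epigallocatechin gallate as reference. IC50 came from plotted dose-response curves.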

Trypanosoma cruzi = experiment: Trypanocidal activity against intracellular amastigotes of Trypanosoma cruzi Tulahuen C2C4 expressing LacZ gene infected in rat L6 cells after 96 hrs; assay type: functional, organism-based; settings: Tulahuen C2C4, L6, 96 h
Plasmodium falciparum [1] = experiment: Antimalarial activity against erythrocytic stages of chloroquine and pyrimethamine-resistant Plasmodium falciparum K1 assessed as [3H]hypoxanthine incorporation after 48 hrs by liquid scintillation counting; assay type: functional, organism-based
How it was run: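 K1 parasites in RPMI 1640 with 5% Albumax, no hypoxanthine, given serial dilutions; 48 h at 37 °C under reduced oxygen, then 0.5 μCi [3H]-hypoxanthine added for a further 24 h. Harvested on glass-fibre filters and counted. Counts per well expressed as percentage of untreated controls; IC50 read from plotted dose-response curves. Chloroquine as standard.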

[2] = test system: Trypanosoma brucei rhodesiense; experiment: Trypanocidal activity against bloodstream form of Trypanosoma brucei rhodesiense STIB 900 after 72 hrs; assay type: functional, organism-based; settings: STIB 900, 72 h
[3] = molecular target: T2, Enoyl-acyl-carrier protein reductase (Plasmodium falciparum, UniProt Q965D5); experiment: Inhibition of Plasmodium falciparum FabI by spectrophotometric analysis
T2 sequence (Q965D5 whole entry): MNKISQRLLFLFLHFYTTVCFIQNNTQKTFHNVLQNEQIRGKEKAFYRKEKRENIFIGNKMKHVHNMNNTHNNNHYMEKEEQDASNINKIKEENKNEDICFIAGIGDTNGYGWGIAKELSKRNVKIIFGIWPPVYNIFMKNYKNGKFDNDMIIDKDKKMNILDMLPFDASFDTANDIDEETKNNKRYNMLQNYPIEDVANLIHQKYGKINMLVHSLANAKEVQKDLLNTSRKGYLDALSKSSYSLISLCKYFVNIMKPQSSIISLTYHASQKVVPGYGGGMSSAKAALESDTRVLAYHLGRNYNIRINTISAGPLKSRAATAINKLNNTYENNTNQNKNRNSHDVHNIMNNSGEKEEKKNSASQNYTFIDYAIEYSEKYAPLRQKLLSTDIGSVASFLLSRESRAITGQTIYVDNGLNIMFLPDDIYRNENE

L6 = experiment: Cytotoxicity against rat L6 cells after 72 hrs by microplate fluorometric analysis; assay type: cell-based; settings: L6, 72 h
Leishmania donovani = experiment: Leishmanicidal activity against axenic amastigotes of Leishmania donovani MHOM/ET/67/L82 after 72 hrs; assay type: functional, organism-based; settings: MHOM/ET/67/L82, 72 h
[4] = molecular target: T3, 3-oxoacyl-acyl-carrier protein reductase (Plasmodium falciparum, UniProt Q965D6); experiment: Inhibition of Plasmodium falciparum FabG by spectrophotometric analysis
T3 sequence (Q965D6 whole entry): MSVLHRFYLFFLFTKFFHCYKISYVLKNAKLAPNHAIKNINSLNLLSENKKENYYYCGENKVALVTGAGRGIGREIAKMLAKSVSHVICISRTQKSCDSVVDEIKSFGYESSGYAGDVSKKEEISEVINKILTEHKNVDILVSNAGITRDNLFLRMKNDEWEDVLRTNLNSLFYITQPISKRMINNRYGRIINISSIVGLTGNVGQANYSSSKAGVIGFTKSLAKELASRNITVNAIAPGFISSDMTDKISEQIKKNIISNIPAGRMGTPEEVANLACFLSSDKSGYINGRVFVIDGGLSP
How it was run: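 Recombinant PfFabG assayed in 20 mM HEPES pH 7.4, 150 mM NaCl, with NADPH cofactor and acetoacetyl-CoA substrate; DMSO at most 1% final. IC50 came from plotted dose-response curves.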

Plasmodium yoelii [5] = experiment: Antimalarial activity against liver stages of Plasmodium yoelii expressing GFP infected in human HepG2:CD81 cells after 43 hrs by flow cytometry; assay type: functional, organism-based
How it was run: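 HepG2:CD81 cells seeded on attachment matrix in DMEM/F12 with FBS, infected next day with 50,000 PyGFP sporozoites dissected from mosquitoes 14 days post blood meal. Compound added 2 h later from 10 mM DMSO stocks, tested at 10 to 100 μM, medium changed at 24 h, grown a further 43 h at 37 °C. GFP-positive cells counted by flow cytometry with 7-AAD; atovaquone as positive control.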

Plasmodium yoelii [6] = experiment: Antimalarial activity against liver stages of Plasmodium yoelii expressing GFP infected in human HepG2:CD81 cells after 43 hrs by immunofluorescence analysis; assay type: functional, organism-based
How it was run: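 P. yoelii sporozoite-infected subconfluent HepG2:CD81 cells were kept at 37 °C in 5% CO2 and exposed to compound at up to 25 μg/ml in complete medium. After 43 h they were formalin-fixed and stained with anti-Plasmodium HSP70 mouse mAb plus rabbit anti-UIS4 or anti-FabI. About 20–25 parasites per treatment were sized at 20X against DMSO controls. The normalized reduction was used for IC50 estimation.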

Plasmodium falciparum [7] = experiment: Selectivity ratio of IC50 for Plasmodium falciparum FabG to IC50 for Plasmodium falciparum FabI
Plasmodium falciparum [8] = experiment: Selectivity ratio of IC50 for Plasmodium falciparum FabG to IC50 for Plasmodium falciparum FabZ

SMILES	pIC50 (Fatty acid synthase)	IC50 (Trypanosoma cruzi) [µg/mL]	IC50 (Plasmodium falciparum [1]) [µg/mL]	IC50 [2] [µg/mL]	pIC50 [3]	IC50 (L6) [µg/mL]	IC50 (Leishmania donovani) [µg/mL]	pIC50 [4]	IC50 (Plasmodium yoelii [5]) [µg/mL]	IC50 (Plasmodium yoelii [6]) [µg/mL]	Ratio IC50 (Plasmodium falciparum [7])	Ratio IC50 (Plasmodium falciparum [8])
O=C(O[C@@H]1Cc2c(O)cc(O)cc2O[C@@H]1c1cc(O)c(O)c(O)c1)c1cc(O)c(O)c(O)c1 [EPIGALOCATECHIN GALLATE]	7.18											
CCCCCCCCCCCCCCCC(=O)O [PALMITIC ACID]	< 3.41	> 30	3.8 (≈ 14.8 µM)	30.4 (≈ 119 µM)	< 3.41	52.7 (≈ 206 µM)	14.5 (≈ 56.5 µM)	< 3.41	> 25	> 25		
O=C1C(O)=C([C@H]2CC[C@H](c3ccc(Cl)cc3)CC2)C(=O)c2ccccc21 [ATOVAQUONE]									0.0025 (≈ 0.00681 µM)	0.00037 (≈ 0.00101 µM)		
O=C(Cn1ccnc1[N+](=O)[O-])NCc1ccccc1 [BENZNIDAZOLE]		0.489 (≈ 1.88 µM)										
CCCCCCC#CCCCCCCCC(=O)O	4.31	> 30		3.7 (≈ 14.7 µM)	4.95	80.8 (≈ 320 µM)	4.1 (≈ 16.2 µM)	< 3.40	> 25	> 25	10	50
CCCCCCCCCCC#CCCCC(=O)O	4.26	> 30	6.6 (≈ 26.1 µM)	25.5 (≈ 101 µM)	4.91	> 90	13.4 (≈ 53.1 µM)	< 3.40	> 25	> 25	10	50
COc1cc([C@@H]2c3cc4c(cc3[C@H](O)[C@H]3COC(=O)[C@H]23)OCO4)cc(OC)c1OC [PODOFILOX]						0.004 (≈ 0.00965 µM)						
CCCCCCCCCC#CCCCCC(=O)O	4.32	> 30	22.5 (≈ 89.1 µM)	31.7 (≈ 126 µM)	4.85	30.3 (≈ 120 µM)	9.8 (≈ 38.8 µM)	< 3.40	> 25	> 25	10	50
CCCCCCCCCCCCCCCCOP(=O)([O-])OCC[N+](C)(C)C [MILTEFOSINE]							0.26 (≈ 0.638 µM)					
